Reference: ChEMBL document CHEMBL3797162, “Synthesis and inhibitory evaluation of 3-linked imipramines for the exploration of the S2 site of the human serotonin transporter” (Bioorg Med Chem, 2016)

What was measured:
Assay type in all cases: cell-based
[1] = target: Sodium-dependent serotonin transporter (Homo sapiens, UniProt P31645, W103A); assay: Inhibition of human SERT W103A mutant expressed in HEK293 MSR cells assessed as [3H]-5-HT uptake preincubated for 30 mins followed addition of [3H]-5HT and compound for 10 mins by micro-scintillation counter
In short: (§1)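 Cells were transiently transfected (Lipofectamine 2000, 0.2 µg DNA per cm²) and used after 48–60 h. Cells were washed in PBS with Ca/Mg (pH 7.4) and preincubated 30 min with a dilution series. 50–100 nM [3H]5-HT plus inhibitor was then added for 10 min at room temperature.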

[2] = target: Sodium-dependent serotonin transporter (Homo sapiens, UniProt P31645, I172M); assay: Inhibition of human SERT I172M mutant expressed in HEK293 MSR cells assessed as [3H]-5-HT uptake preincubated for 30 mins followed addition of [3H]-5HT and compound for 10 mins by micro-scintillation counter; in short: as §1
[3] = target: Sodium-dependent serotonin transporter (Homo sapiens, UniProt P31645); assay: Inhibition of wild-type human SERT expressed in HEK293 MSR cells assessed as [3H]-5-HT uptake preincubated for 30 mins followed addition of [3H]-5HT and compound for 10 mins by micro-scintillation counter; in short: as §1
[4] = target: Sodium-dependent serotonin transporter (Homo sapiens, UniProt P31645, I179C); assay: Inhibition of human SERT I179C mutant expressed in HEK293 MSR cells assessed as [3H]-5-HT uptake preincubated for 30 mins followed addition of [3H]-5HT and compound for 10 mins by micro-scintillation counter; in short: as §1
Sodium-dependent serotonin transporter (Homo sapiens, UniProt P31645, I179C), sequence (P31645 whole entry I179C): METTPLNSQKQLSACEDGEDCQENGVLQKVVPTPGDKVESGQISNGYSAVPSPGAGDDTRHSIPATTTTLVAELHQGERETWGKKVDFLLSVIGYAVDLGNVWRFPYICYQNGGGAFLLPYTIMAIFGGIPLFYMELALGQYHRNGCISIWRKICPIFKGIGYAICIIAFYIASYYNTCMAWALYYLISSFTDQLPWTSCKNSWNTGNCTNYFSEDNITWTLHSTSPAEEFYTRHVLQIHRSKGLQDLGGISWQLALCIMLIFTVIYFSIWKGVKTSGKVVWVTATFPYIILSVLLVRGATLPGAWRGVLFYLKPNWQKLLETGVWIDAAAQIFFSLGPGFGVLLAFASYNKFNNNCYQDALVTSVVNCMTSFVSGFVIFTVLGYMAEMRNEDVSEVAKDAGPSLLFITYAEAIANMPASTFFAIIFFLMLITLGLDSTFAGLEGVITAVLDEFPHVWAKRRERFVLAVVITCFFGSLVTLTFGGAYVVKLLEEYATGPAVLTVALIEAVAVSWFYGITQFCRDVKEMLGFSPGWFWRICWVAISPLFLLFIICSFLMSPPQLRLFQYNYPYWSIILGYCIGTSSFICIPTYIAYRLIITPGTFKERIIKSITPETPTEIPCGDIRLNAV

Sodium-dependent serotonin transporter (Homo sapiens, UniProt P31645, W103A), sequence (P31645 whole entry W103A): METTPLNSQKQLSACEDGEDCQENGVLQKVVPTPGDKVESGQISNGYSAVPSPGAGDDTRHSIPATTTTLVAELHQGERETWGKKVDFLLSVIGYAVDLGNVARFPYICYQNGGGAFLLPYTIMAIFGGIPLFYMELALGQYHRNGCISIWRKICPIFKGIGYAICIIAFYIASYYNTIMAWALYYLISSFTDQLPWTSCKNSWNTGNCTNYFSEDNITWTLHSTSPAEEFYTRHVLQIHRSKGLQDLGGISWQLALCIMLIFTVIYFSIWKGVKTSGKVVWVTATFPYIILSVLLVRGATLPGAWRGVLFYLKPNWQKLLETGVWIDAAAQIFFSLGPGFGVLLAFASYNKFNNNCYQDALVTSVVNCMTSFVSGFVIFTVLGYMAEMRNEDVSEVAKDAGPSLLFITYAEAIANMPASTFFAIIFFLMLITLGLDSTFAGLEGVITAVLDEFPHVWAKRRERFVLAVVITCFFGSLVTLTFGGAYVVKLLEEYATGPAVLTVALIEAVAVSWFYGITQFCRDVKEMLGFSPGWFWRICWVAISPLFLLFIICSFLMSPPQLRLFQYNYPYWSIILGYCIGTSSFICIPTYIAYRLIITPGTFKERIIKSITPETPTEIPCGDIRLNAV
Sodium-dependent serotonin transporter (Homo sapiens, UniProt P31645, I172M), sequence (P31645 whole entry I172M): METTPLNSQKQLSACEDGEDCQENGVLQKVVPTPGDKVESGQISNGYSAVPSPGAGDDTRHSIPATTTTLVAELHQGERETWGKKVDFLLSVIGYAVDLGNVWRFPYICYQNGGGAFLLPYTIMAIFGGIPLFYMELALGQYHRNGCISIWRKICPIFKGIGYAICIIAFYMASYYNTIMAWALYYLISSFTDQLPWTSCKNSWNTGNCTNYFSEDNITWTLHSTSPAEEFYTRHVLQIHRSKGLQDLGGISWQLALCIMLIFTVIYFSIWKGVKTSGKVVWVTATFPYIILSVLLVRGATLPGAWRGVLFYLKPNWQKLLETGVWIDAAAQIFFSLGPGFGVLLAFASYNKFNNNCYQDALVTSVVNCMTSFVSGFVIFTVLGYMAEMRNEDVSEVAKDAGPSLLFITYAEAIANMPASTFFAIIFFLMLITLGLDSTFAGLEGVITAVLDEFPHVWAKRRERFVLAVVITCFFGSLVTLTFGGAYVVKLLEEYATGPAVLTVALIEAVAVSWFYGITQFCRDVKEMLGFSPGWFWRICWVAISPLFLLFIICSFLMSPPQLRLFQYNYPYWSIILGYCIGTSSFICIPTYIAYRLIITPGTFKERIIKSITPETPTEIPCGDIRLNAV
Sodium-dependent serotonin transporter (Homo sapiens, UniProt P31645), sequence (P31645 whole entry): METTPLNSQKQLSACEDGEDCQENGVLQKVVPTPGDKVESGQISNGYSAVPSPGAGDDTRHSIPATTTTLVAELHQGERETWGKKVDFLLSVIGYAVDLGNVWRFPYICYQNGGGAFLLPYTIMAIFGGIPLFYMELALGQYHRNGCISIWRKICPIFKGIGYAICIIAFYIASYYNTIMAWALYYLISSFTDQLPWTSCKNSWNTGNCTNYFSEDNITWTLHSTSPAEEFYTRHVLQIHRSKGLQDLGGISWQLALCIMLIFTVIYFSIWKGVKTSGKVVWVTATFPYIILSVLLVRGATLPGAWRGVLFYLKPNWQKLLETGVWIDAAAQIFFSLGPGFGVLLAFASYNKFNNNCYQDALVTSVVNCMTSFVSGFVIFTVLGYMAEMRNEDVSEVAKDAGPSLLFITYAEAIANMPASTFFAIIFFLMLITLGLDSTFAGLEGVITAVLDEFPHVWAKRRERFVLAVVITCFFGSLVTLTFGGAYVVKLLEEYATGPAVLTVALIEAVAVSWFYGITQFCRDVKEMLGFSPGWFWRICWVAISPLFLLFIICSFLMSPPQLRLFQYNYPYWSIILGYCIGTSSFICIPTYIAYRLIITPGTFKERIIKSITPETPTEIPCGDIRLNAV

SMILES | IC50 [1] [nM] | Ki [2] [nM] | Ki [3] [nM] | Ki [4] [nM]
CN(C)CCCN1c2ccccc2CCc2ccc(C#CCO)cc21 | 60 | 2600 | 150 | 35
CN(C)CCCN1c2ccccc2CCc2ccc(C#CCOCc3cccc4ccccc34)cc21 | 340 | 5400 | 590 | 280
C#Cc1ccc2c(c1)N(CCCN(C)C)c1ccccc1CC2 | 40 | 2400 | 220 | 27
CN(C)CCCN1c2ccccc2CCc2ccc(C#CCOCCOCCOc3cccc4ccccc34)cc21 | 420 | 6400 | 6500 | 450
CN(C)CCCN1c2ccccc2CCc2ccc(C#CCOCCOc3cccc4ccccc34)cc21 | 4800 | 8000 | 3500 | 1800
CN(C)CCCN1c2ccccc2CCc2ccc(C#CCOCCOc3ccc4ccccc4c3)cc21 | 440 | 2000 | 1500 | 640
CN(C)CCCN1c2ccccc2CCc2ccc(CCCOCCCOc3cccc4ccccc34)cc21 | 600 | 9400 | 1200 | 620
CN(C)CCCN1c2ccccc2CCc2ccc(C#CCOCCOCCc3cccc4ccccc34)cc21 | 300 | 5200 | 1100 | 540
CN(C)CCCN1c2ccccc2CCc2ccc(C#CCOCCCOCCCN3c4ccccc4CCc4ccccc43)cc21 | 4100 | 10000 | 11000 | 2800

Further compounds by falling IC50 [1], results first:

IC50 [1] [nM] | Ki [2] [nM] | Ki [3] [nM] | Ki [4] [nM] | SMILES
1600 | 16000 | 13000 | 1600 | CN(C)CCCN1c2ccccc2CCc2ccc(C#CCOCCCN3c4ccccc4CCc4ccccc43)cc21
940 | 27000 | 3500 | 1200 | CN(C)CCCN1c2ccccc2CCc2ccc(C#CCOCCCOc3cccc4ccccc34)cc21
840 | 11000 | 5900 | 640 | CN(C)CCCN1c2ccccc2CCc2ccc(CCCOCCCOCCCN3c4ccccc4CCc4ccccc43)cc21
610 | 5000 | 620 | 290 | CN(C)CCCN1c2ccccc2CCc2ccc(CCCOCc3cccc4ccccc34)cc21
560 | 19000 | 2000 | 500 | CN(C)CCCN1c2ccccc2CCc2ccc(C#CCOCCOCCSc3cccc4ccccc34)cc21
280 | 6700 | 1000 | 360 | CN(C)CCCN1c2ccccc2CCc2ccc(CCCOCCOCCc3cccc4ccccc34)cc21
280 | 2700 | 600 | 270 | CN(C)CCCN1c2ccccc2CCc2ccc(CCCOCCOc3cccc4ccccc34)cc21
270 | 15000 | 6300 | 330 | CN(C)CCCN1c2ccccc2CCc2ccc(CCCOCCCN3c4ccccc4CCc4ccccc43)cc21
